Assay outcomes from PubChem.
PG9 binder – binders of HIV-1 gp120 antibody PG9, primary screen, biochemical, TR-FRET; HIV-1 gp120 / PG9 antibody interaction; TR-FRET gp120-PG9 antibody binding; inhibition, % at 6.7 µM; actives 0.43% (n = 360,000); in the data active = inhibition above about 8.5%
MIN6 prolif – inducers of MIN6 beta-cell proliferation, primary screen, ATP luminescence, uHTS; MIN6 cells proliferation, ATPlite luminescence, 48 h; cells starved in 0.2% serum; 100% = growth in 10% serum; proliferation, % at 10 µM; actives 0.29% (n = 330,000); AID 2380, 2010;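 active = compounds whose signal lies at least 3.5 SD above the mean of all wells on their plate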;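 note: 0% = DMSO-treated cells in low-serum medium and 100% = 10% serum control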
Rev-erbA mod – modulators of Rev-erb alpha DNA binding, primary screen, biochemical, FITC-DNA, fluorescence polarization, uHTS; Nuclear receptor subfamily 1 group D member 1 (Homo sapiens), P20393; Rev-erbα–FITC-DNA binding, 90 min; activity, % at 10 µM; actives 0.79% (n = 370,000);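 active = activity above about 14%, limit read from the data; passing the limit was not always enough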;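 note: 0% = DMSO wells with 35 nM protein and 100% = DMSO wells with 750 nM protein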
Target sequence (P20393 whole entry, looked up): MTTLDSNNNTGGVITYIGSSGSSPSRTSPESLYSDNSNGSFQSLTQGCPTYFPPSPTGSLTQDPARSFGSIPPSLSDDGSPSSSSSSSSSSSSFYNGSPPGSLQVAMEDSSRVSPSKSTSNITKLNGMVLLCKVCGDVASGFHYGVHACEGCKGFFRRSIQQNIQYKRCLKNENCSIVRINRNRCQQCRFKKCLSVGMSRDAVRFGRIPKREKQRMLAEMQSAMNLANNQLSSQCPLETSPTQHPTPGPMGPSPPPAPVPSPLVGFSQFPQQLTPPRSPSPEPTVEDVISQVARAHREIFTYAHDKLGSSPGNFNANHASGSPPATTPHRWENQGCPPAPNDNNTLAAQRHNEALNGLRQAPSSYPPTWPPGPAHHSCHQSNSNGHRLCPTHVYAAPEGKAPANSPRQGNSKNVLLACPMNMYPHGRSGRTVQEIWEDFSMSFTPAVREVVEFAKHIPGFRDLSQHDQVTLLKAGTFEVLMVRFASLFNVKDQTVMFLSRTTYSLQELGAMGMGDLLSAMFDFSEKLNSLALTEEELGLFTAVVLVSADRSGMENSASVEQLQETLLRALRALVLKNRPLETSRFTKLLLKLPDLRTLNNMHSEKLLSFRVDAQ
T cruzi inh – inhibitors of intracellular T. cruzi growth, primary screen, luminescence, NIH3T3 host cells; T. cruzi beta-gal in NIH3T3, 90 h; inhibition, % (concentration not given with the values); actives 1.4% (n = 300,000);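 active = mean inhibition across valid replicates above about 55%, limit read from the data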;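 note: signal also drops with host cell toxicity which is not excluded here; 0% = plate median of DMSO wells and 100% = zero luminescence signal; higher percent means less beta-gal luminescence so fewer parasites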
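assay system = mouse NIH/3T3 fibroblasts infected with β-gal-expressing T. cruzi Tulahuen C4 | input = 5,000 NIH/3T3 host cells per well | buffer or medium = DMEM plus 2% FBS | timing = 3 h host attachment, then at least 90 h co-culture | measured by = GalScreen luminescence, 60 min | evaluation = luminescence reflecting intracellular parasite burden, expressed as percent inhibition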
TAG inh – inhibitors of triacylglycerol accumulation, primary screen, cell-based, uHTS, fluorescence, H9c2 | H9c2 cells, Nile Red lipid (TAG) fluorescence; cells loaded with 200 µM oleic acid | inhibition, % at 12.5 µM | actives 0.66% (n = 230,000) | AID 651582, 2012;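 active = pattern-corrected inhibition of lipid staining of at least 50% with the nuclear-stain viability signal not falling by more than 50%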;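 note: 0% = DMSO wells and 100% = triacsin C control wells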
hiPSC survival – enhancers of single-cell hiPSC survival, primary screen, ATPlite luminescence | 100% = ROCK inhibitor wells, 0% = DMSO | survival enhancement, % at 20 µM | actives 0.044% (n = 360,000) | AID 602274, 2012; in the data active = survival enhancement above about 18%;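 note: cells exposed to compounds for 16 hours before the ATP read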
TAG conf – triacylglycerol accumulation inhibitors, retest, confirmation, cell-based, single concentration, Nile Red fluorescence, H9c2 | shares compounds with TAG inh | H9c2 lipid accumulation; cells loaded with 200 µM oleic acid | inhibition, % at 12.5 µM | actives 71% (n = 990) | AID 651629, 2012;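 active = mean inhibition across replicates of 40% or more; inactive = mean inhibition below 40%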;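 note: plate controls were DMSO only wells for no effect and Triacsin C treated wells for full effect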
Numbers without * were called inactive; · = not tested or not shown; ! = a repeat was not active. A selection: hits, their analogues and other compounds. The true share with any hit is near 2.9%.

SMILES | PG9 binder | MIN6 prolif | Rev-erbA mod | T cruzi inh | TAG inh | hiPSC survival | TAG conf
Cc1ccccc1NS(=O)(=O)c1ccc(N2CCCC2=O)cc1 | 2 | 1 | 7 | -12 | 58* | -2 | 30
CN(C)CCNC(=O)C(=O)Nc1ccc2c(c1)N(S(=O)(=O)c1cccs1)CCC2 | 0 | -2 | 4 | 16 | 54* | 0 | 54*
CC(C(=O)Nc1sc2c(c1C#N)CCCCC2)N1C(=O)c2ccccc2C1=O (stereo unspecified) | 0 | -2 | 5 | 3 | · | -1 | ·
CCN(CC)S(=O)(=O)c1cc(NC(=S)NC(=O)C2CCCC2)ccc1C | 0 | -5 | 7 | · | -4 | 1 | ·
Cn1ncc2c(Nc3cccc(C(=O)O)c3)ncnc21 | 0 | 0 | -1 | -8 | · | 0 | ·
CSc1nc(N)nc2c1ncn2C1OC(CO)C(O)C1O (stereo unspecified) | 0 | · | 0 | · | -12 | 2 | ·
CCN1CCN(Cc2ccc(NC(=O)c3cc(NC(=O)c4cc5cccc(OC)c5o4)cc(OC)c3)cc2C(F)(F)F)CC1 | -1 | -7 | 0 | 31 | 60*! | -4 | 68*
COC(=O)C(CC(C)C)NC(=O)CSc1nc(-c2ccccc2)c(C#N)c(=O)[nH]1 (stereo unspecified) | 2 | 0 | 5 | -9 | -12 | -2 | ·
CC(C)[C@H](NC(=O)OCc1ccccc1)C(=O)OCC(=O)N1CCN(c2ccccc2)CC1 | -1 | -2 | -1 | 14 | -8 | 3 | ·
CC(=O)Nc1cc([N+](=O)[O-])ccc1N1CCOCC1 | -2 | -2 | 5 | 0 | -4 | 2 | ·
CCOc1ccc(CCNC(=O)CCc2nc(-c3ccc(OC)cc3)no2)cc1OCC | -4 | 0 | 3 | 19 | 52* | -1 | 39
CCC(=O)Nc1nonc1-c1nc2ccccc2n1Cc1cccc2ccccc12 | -2 | -6 | 3 | 18 | 50* | -1 | 65*
NC1=NC[C@H](Cc2ccccc2)N1CCc1cc(C(F)(F)F)cc(C(F)(F)F)c1 | 1 | -8 | 0 | 32 | 55* | 1 | 46*
O=C(COC(=O)C1=COCCO1)NCc1ccc(Cl)cc1Cl | 1 | · | -4 | · | 66* | -3 | 9
CC[n+]1ccc(/C=C/c2ccc(N(C)C)cc2)c2ccccc21 | -130 | · | -2 | · | -9 | -1 | ·
CN1CC(=O)N(CC(=O)Nc2ccc(SC(F)F)cc2)C1=O | 0 | 0 | 2 | -8 | -3 | 0 | ·
COc1ccccc1CN1C[C@@H]2C[C@@H](c3ccc(C)cc3)N3CCC[C@@]23C1=O | -1 | 3 | 4 | 11 | 10 | 2 | ·
O=C1c2cccnc2C(=O)N1Cc1ccc(S(=O)(=O)N2CCOc3ccc(Cl)cc32)cc1 | · | 1 | · | -9 | · | 1 | ·
COc1ccc(NC(=S)N(CCCN2CCCC2)Cc2cccn2Cc2ccc(Cl)cc2)cc1Cl | 0 | -6 | -8 | 47 | 71* | -1 | 56*
CCOC(=O)CSc1nc2sc(C(=O)O)c(C)c2c(=O)[nH]1 | -1 | -1 | 1 | -12 | -8 | 0 | ·
c1ccc(-c2cc3c(nn2)CCc2nonc2-3)cc1 | 2 | -1 | -3 | 2 | -11 | -3 | ·
O=C(CCNS(=O)(=O)/C=C/c1ccccc1)NCCc1c[nH]c2ccccc12 | -3 | -4 | 6 | 8 | · | 0 | ·
COc1cc(C#Cc2c(-c3cncn3C)n(C)c3ccc(-c4ccc5cc[nH]c5c4)cc23)cc(OC)c1 | -2 | -6 | -1 | · | 82* | -3 | 74*
OC1CC2CCC(C1)N2CCCN1c2ccccc2Sc2ccc(Cl)cc21 (stereo unspecified) | -4 | · | 0 | · | 104* | -3 | 79*
CCN(CC)C(=O)c1ccc2c(=O)n(CCOC)c(=S)[nH]c2c1 | 1 | -2 | 0 | -17 | · | 2 | ·
SMILES | PG9 binder | MIN6 prolif | Rev-erbA mod | T cruzi inh | TAG inh | hiPSC survival | TAG conf
Cc1cc(C(F)(F)F)n(-c2nc(C(=O)N/N=C/c3ccc(F)cc3)cs2)n1 | -1 | -2 | 3 | 9 | -9 | -1 | ·
COc1cc(-c2ccc3oc(-c4cccc(C)c4)c(C#CC4(O)CCCCC4)c3c2)cc(OC)c1OC | 2 | -6 | 4 | · | 51* | -2 | 53*
O=C(O)c1ccccc1NN=Cc1ccccc1 | 1 | · | -2 | · | 1 | 0 | ·
N#CCC(=O)N/N=C/c1cn(Cc2ccc(Cl)c(Cl)c2)c2ccccc12 | -4 | -3 | 1 | 7 | 73* | 0 | 58*
Cc1oc2c(c1C(=O)NCc1cccnc1)C(=O)c1ccccc1C2=O | · | -6 | · | 50 | · | · | ·
CCOC(=O)[C@H]1[C@H]2COc3ccc(Br)cc3[C@@H]2N2C(=O)c3cc(Br)ccc3NC(=O)[C@@]12C | 0 | -8 | 1 | · | 63* | -1 | 52*
C=CC[C@@H](CC(=O)N(CCO)Cc1ccccc1)C(=O)N[C@H](COC(=O)[C@@H](CC=C)Cc1ccc(F)cc1)Cc1ccccc1 | 0 | -6 | -1 | · | 59* | -2 | 68*
COc1ccccc1NC(=O)Nc1nc(C(N)C2CCCCC2)cs1 (stereo unspecified) | 0 | · | -6 | · | 52* | -2 | 33
CCCCOc1ccccc1NC(=O)Cn1c(-c2nonc2N)nc2ccccc21 | 1 | -2 | 7 | -45 | 73* | -1 | 64*
CCOC(=O)[C@@H]1[C@H]2COc3ccc(Br)cc3[C@@H]2N2C(=O)N(c3ccc(C(F)(F)F)cc3)C(=O)[C@@]12C | 0 | -6 | 5 | -5 | 52* | 0 | 69*
Cc1cc2c(cc1C)CSC(c1ccccc1O)SC2 | 1 | -6 | 0 | -33 | 54* | -1 | 23
C=CCC[C@@H](Cc1ccc(F)cc1)C(=O)OC[C@@H](Cc1c[nH]c2ccccc12)NC(=O)[C@@H](CC=C)CC(=O)N(CCO)Cc1ccccc1 | 0 | -5 | 2 | · | 60* | -1 | 60*
COc1ccccc1NC(=O)Nc1nc(C(N)Cc2ccc(C(F)(F)F)cc2)cs1 (stereo unspecified) | 2 | · | 3 | · | 79* | -4 | 69*
COc1ccc(N(CC(=O)NCCSc2ccccc2)S(=O)(=O)c2ccccc2)cc1OC | 0 | 1 | -1 | 29 | · | 0 | ·
CCCOC(=O)c1c(NC(=O)/C=C/c2cnn(C)c2C)sc(C(=O)OCC)c1C | -3 | 5 | 2 | 1 | · | 2 | ·
